In ChEMBL document CHEMBL4513216, “Probing the Open Global Health Chemical Diversity Library for Multistage-Active Starting Points for Next-Generation Antimalarials” (ACS Infect Dis, 2020):

Experiment: Toxicity liver stage against HepG2, at 10uM
Assay type: cell-based
Parameters: test concentration 10 uM, cell line HepG2-A16-CD81EGFP
Details: human, HepG2-A16-CD81EGFP cells; read-out: INHIBITION
In short: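 Uninfected HepG2-A16-CD81EGFP cells, 3 × 10^3 per well, 1536-well, plated on prespotted compound at 10 μM final, parasite-free screening media added to match infected plates; puromycin 10 μM positive, DMSO 0.5% negative; run in parallel with 48 h PbLuc assay at 37 °C, 5% CO2; viability by CellTiter-Glo luminescence, normalized to controls.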

In order of rising cytotoxicity at 10 µM:
1. O=C(NCc1cccnc1)[C@@H]1C[C@H]2[C@H](CCN2c2ncc(F)cn2)O1  -85.3%
2. N#Cc1cccc(CN2CC[C@@H]3[C@@H]2CC(=O)N3CCN2CCCC2)c1  -84.4%
3. O=C1CCCN1Cc1ncn2c1CN(Cc1cccs1)CCC2  -84.1%
4. Cn1ccc(C(=O)NC2CCC23CCN(C(=O)C2CCOCC2)CC3)c1 (stereo not drawn)  -81.4%
5. CC(C)Nc1ncnc2c1CCN(C(=O)Cc1cccs1)CC2  -80.9%
6. CN1CCN(Cc2cccnc2)Cc2cccnc21  -76.9%
7. Cn1ccc(C(=O)NC2CCC23CCN(C(=O)c2cnccn2)CC3)c1 (stereo not drawn)  -71.4%
8. COCCN(Cc1nccs1)c1nc2c(s1)c(C)nn2C  -47.6%
9. CCc1ccc(CN(CCN(C)C)Cc2ccc(C)s2)nc1  -43%
10. Cc1nnc2n1CC(CNc1ncnc3ccccc13)CC2 (stereo not drawn)  -40%
11. Cc1cc(CC(=O)N2CCCC2c2nc(C(C)C)no2)on1 (stereo not drawn)  -25.9%
12. O=C(Cn1c(C(F)F)cc2cccnc21)NC1CCCC1  -22.2%
13. c1cncc(COCc2nnc3n2CCN(Cc2ccsc2)C3)c1  -21.6%
14. CS(=O)(=O)NCCCNC(=O)c1cccnc1O  -17.7%
15. CCOc1ccc(NC(C)=O)cc1S(=O)(=O)Nc1nnc(C)s1  -17.6%
16. c1nc2c(c(C3CC3)n1)CCN(Cc1ccc3c(c1)OCO3)CC2  -17.1%
17. c1cnc(NC[C@@H]2CCC[C@@H]3CN(Cc4cccnc4)C[C@@H]32)nc1  -14.3%
18. COCCc1noc(CNC2CCCN(c3cccnn3)C2)n1 (stereo not drawn)  -13.7%
19. NC(=O)C1CCN(C(=O)NCCNc2ccccn2)CC1  -12.8%
20. COCC(C)NC(=O)c1cn(C(C)C)cc2c(=O)[nH]nc1-2 (stereo not drawn)  -12.6%
21. COCCc1noc(CN2CCCC2c2noc(C(C)C)n2)n1 (stereo not drawn)  -11.5%
22. NC(=O)c1cc2c(nc1-c1ccc3c(c1)CCO3)CCC2  -11.3%
23. CSc1nccn1-c1cccc(C(=O)NCC2CC2)c1  -10.6%
24. CC(C)c1nc2c(n1C)CCN(Cc1nc(-c3cccs3)no1)C2  -10.1%
25. Cn1ccnc1CN1CC[C@H](O)[C@@H](n2ccc(=O)[nH]c2=O)CC1  -9.31%
26. CS(=O)(=O)c1ccc(OCCNCc2cccc(F)c2)cc1  -9.06%
27. CCOC(C)c1nc(CN2CCN(c3nccc(C)n3)CC2)cs1 (stereo not drawn)  -8.89%
28. CC(=O)NCCOc1c(Cl)cccc1Cl  -8.87%
29. Cc1cc(C(=O)NCC(C)N2CCc3ccccc32)no1 (stereo not drawn)  -8.8%
30. CCn1cc(N)c(-c2nnc3n2CCCC3)n1  -8.72%
31. Cc1ccc(CC2CCCN(S(C)(=O)=O)C2)nc1 (stereo not drawn)  -8.58%
32. COC(=O)C1CN(Cc2nc(C(C)(C)C)cs2)C[C@@H](C)O1 (stereo partly drawn)  -8.22%
33. Cc1nnc(CN2CCN(C)C3(CCNC(=O)CC3)C2)s1 (stereo not drawn)  -8.22%
34. Cc1ccc(OCCC(=O)NC2CCc3nccn3C2)cc1 (stereo not drawn)  -8.15%
35. CC(NCc1ccsc1)c1ccc2c(c1)NC(=O)CO2 (stereo not drawn)  -7.6%
36. CN(C)C(=O)N1C[C@H]2CC[C@@H](C1)N(Cc1ccc3nsnc3c1)C2  -6.69%
37. Cc1cc(C)n(C(=O)Cn2nc(C)c(I)c2C)n1  -6.52%
38. CN(CC(=O)Nc1cccc(F)c1)Cc1nc(N)nc(N(C)C)n1  -6.13%
39. Cn1cc(-c2cc(C(F)(F)F)n(CCCN)n2)cn1  -6.11%
40. Cc1cc2ncn(C(=O)N3CCCC3)c2cc1C  -6.01%
41. COc1cc(CCC(=O)NCC2CCCN2C)ccc1OCC(F)(F)F (stereo not drawn)  -5.99%
42. Cc1cc(C(=O)N2CCN(C)CC2)nn1CC(=O)NCc1cccs1  -5.83%
43. CCc1nc(CC2CN(c3ncnc4nc(C)cc(C)c34)CCO2)no1 (stereo not drawn)  -5.79%
44. CCOc1cccc(NS(=O)(=O)c2cc(C)c(C(=O)O)s2)c1  -5.28%
45. Cc1nc(C)c(C(=O)N2CCCC(n3ccnc3C)C2)s1 (stereo not drawn)  -5.19%
46. O=C(Cc1c[nH]c2ccccc12)N1CCC(Nc2cccnn2)CC1  -5.08%
47. CC1(C)CN(Cc2ccncc2)CCS1(=O)=O  -4.95%
48. COCCN1CCC(NC(=O)C2(c3cc(C)cc(C)c3)CC2)CC1  -4.37%
49. CN(CC1(O)CCCC1)C(=O)c1cccc(Nc2cnccn2)c1  -4.27%
50. CCC1CNCc2cc3c(C)ccc(C)c3nc2O1 (stereo not drawn)  -4.22%
51. Cc1c(CC(=O)N2CCN(C(C)C)CC2)nnn1-c1ccccc1  -3.64%
52. Cc1cccc2c1CCN(c1cc(N3CCCC3CO)ncn1)C2 (stereo not drawn)  -3.44%
53. Cc1n[nH]c(C)c1CNc1nc(-c2ccco2)nc2c1CCNCC2  -3.43%
54. CC(C)c1nnc(CN2CCCC(Cn3cncn3)C2)o1 (stereo not drawn)  -3.39%
55. O=C(c1cccnc1N1CCOCC1)N1CCCC1Cn1cccn1 (stereo not drawn)  -2.53%
56. CC(C)CC(=O)NCC(O)c1c(F)cccc1F (stereo not drawn)  -2.24%
57. Nc1nccnc1C(=O)NC1CCCN(Cc2c(F)cccc2F)C1 (stereo not drawn)  -2.14%
58. CNc1cc(C2CCCN2C(=O)CCc2ccccc2F)ccn1 (stereo not drawn)  -2.01%
59. CC(C)CCc1n[nH]c(C(=O)O)c1I  -1.93%
60. O=C(CCNCC(F)(F)F)N1CCC(Nc2cccnn2)CC1  -1.5%
61. O=C(Nc1nc2c(s1)CN(C(=O)NCc1cccs1)CC2)C1CC1  -0.707%
62. Cc1cc(C[C@@H]2COC[C@@H]2NC(=O)CN2CCOC2=O)on1  -0.6%
63. Brc1ccc(CNCc2nnc3n2CCCCC3)s1  -0.254%
64. O=C(NC1(C(=O)O)CCCC1)C1Cc2cc(F)ccc2O1 (stereo not drawn)  -0.183%
65. O=C1NCC2(CCCN(C(=O)c3csc(-c4cccs4)n3)C2)O1 (stereo not drawn)  0.55%
66. Cc1nn(C)cc1-c1cc(C(=O)NCC(C)(C)c2cccc(F)c2)n[nH]1  0.68%
67. O=C(CCN1CCCCO1)NCCSc1cnn[nH]1  0.956%
68. COCCN(Cc1ccco1)Cc1nc(-c2ccsc2)no1  1.02%
69. Cc1ccsc1CN(C)C(=O)Cn1nc(-c2ccc(F)cc2)oc1=O  1.31%
70. CCNC(=O)c1cc(OC)c(OC)cc1N(C)S(C)(=O)=O  1.56%
71. Cc1ccccc1CN1CCCC1c1cncc(Nc2nncs2)n1 (stereo not drawn)  1.66%
72. CCCn1nccc1NC(=O)CN1CCOC(Cn2cc(C)cn2)C1 (stereo not drawn)  1.88%
73. CSCC(C)(O)CNc1cccc(F)c1C(C)=O (stereo not drawn)  2.19%
74. CCc1nc(CN(Cc2cccs2)CC2CCCO2)no1 (stereo not drawn)  2.26%
75. Cn1cc(C(=O)NC2CCN(C(=O)NCCSC(F)(F)F)CC2)cn1  2.36%
76. COc1cccc(Cn2ncc(N(C)CCc3ccccc3)cc2=O)c1  2.93%
77. Cc1cccnc1CN1CCN(C(=O)CCn2ccccc2=O)CC1  3.34%
78. O=C(NC1CCCC1)NC1CCC(C(=O)N2CCSCC2)CC1 (stereo not drawn)  3.58%
79. Cc1ccc(CN(C)Cc2cc(C3CC3)[nH]n2)c(O)n1  4.11%
80. COc1ncc(C(=O)N(Cc2cnn(C)c2)C(C)C)cn1  4.23%
81. N#CC1(NC(=O)c2ccc(-c3nc(C4CC4)n[nH]3)cc2)CCSC1 (stereo not drawn)  4.39%
82. CCC(=O)N1CCN(C)C(=O)C(Cc2ccccc2-c2cccs2)C1 (stereo not drawn)  4.89%
83. COc1cc(N2CCC3(CCCN3Cc3ccn(C)n3)CC2)ncn1  4.89%
84. O=C(Cc1cccs1)N1CCC2(CC1)COCCN2CC1CC1  4.98%
85. Fc1ccc(CN2CCC3(CCN(Cc4nccs4)CC3)C2)cc1  5.04%
86. CN(CCCNC(=O)c1ccc(C#N)cc1)CC(F)(F)F  5.12%
87. CCc1ccccc1CN1CCn2nc(CNC(C)=O)cc2C1  5.18%
88. CCCc1cc(N2CCC(NC3CCOCC3)CC2)nc(C)n1  5.27%
89. O=c1[nH]c2nc(N3CCCCCC3)ncc2c(=O)n1-c1cccc(F)c1  6.39%
90. CN(Cc1nc(Cc2cccc(C(F)(F)F)c2)no1)C1CCOCC1  6.39%
91. COCCN1CCCn2cnc(CN(C)C(C)C)c2C1  6.53%
92. O=C(CCc1ccccn1)N1CCCC(N2CCNC2=O)C1 (stereo not drawn)  6.99%
93. Cc1ccc(OCCSCCn2nc3ccccn3c2=O)cc1  7%
94. NC(=O)CN1C[C@@H](c2ccccc2F)[C@@]2(CCCCC(=O)N2)C1  7.04%
95. COc1ccc(CN2CCN(C(C)=O)CC2)cc1SC(F)(F)F  7.31%
96. Cn1ccnc1CN1CCC2(CCCN2c2ncccn2)CC1  7.55%
97. O=C(c1cscn1)N1CCCCC1c1nc2cc(F)ccc2[nH]1 (stereo not drawn)  7.59%
98. COc1ccc(CN(C)Cc2ccnc(C3CCCO3)n2)cc1 (stereo not drawn)  7.67%
99. CS(=O)(=O)c1ccc(C(=O)N2CCCC(n3cncn3)C2)o1 (stereo not drawn)  7.85%
100. Cn1nc(C(=O)NCc2ccc(F)cc2)c2c1CCS(=O)(=O)C2  8.02%
101. Cc1noc(C)c1CN1CC[C@@H]2O[C@H](COCC(C)C)CC[C@@H]21  8.28%
102. O=C(C1CC(=O)N(c2ccccc2Br)C1)N1CCCCCC1 (stereo not drawn)  8.52%
103. CCn1nc(C)c2ncnc(NCCN3CCOCC3)c21  8.93%
104. Cc1ccc(C(=O)N(C)Cc2cc(Br)cs2)cn1  9.06%
105. Cc1nc(CC(C)C)cc(C(=O)N2C[C@@H](N(C)C)[C@H](C(C)C)C2)n1  9.26%
106. Cc1nn(C(C)C)c2cnn(CC(=O)N3CCN(C)CC3)c12  9.51%
107. Cc1n[nH]c(C2CN(CC(=O)NCCc3ccccc3)CCO2)n1 (stereo not drawn)  10.2%
108. O=C(NCC(F)(F)C(F)F)c1ccncc1  10.3%
109. CCCc1cc(C(=O)N2C[C@H]3CCC[C@@]3(CO)C2)[nH]n1  10.4%
110. O=C(c1ccc[nH]1)N1CCC2(CC1)COCCN(c1nccs1)C2  12.8%
111. COCC1CN(Cc2c(C)noc2C)Cc2cn(C)nc21 (stereo not drawn)  13.2%
112. CC(=O)c1c(F)cccc1NC1CCN(C(=O)CC(C)C)CC1  22.6%
113. CCCNC(=O)CCNC(=O)Cc1nc(-c2ccco2)oc1C  23.7%
